From ChEMBL document CHEMBL4219124, “Alleviating CYP and hERG liabilities by structure optimization of dihydrofuran-fused tricyclic benzo[d]imidazole series - Potent, selective and orally efficacious microsomal prostaglandin E synthase-1 (mPGES-1) inhibitors: Part-2” (Bioorg Med Chem Lett, 2018)
pIC50: −log10 of the molar value.

How the values were obtained:
[1] = molecular target: CYP2D6 (Homo sapiens, UniProt P10635); assay: Inhibition of CYP2D6 in human liver microsomes at 10 uM after 20 mins in presence of NADPH by LC-MS/MS analysis; assay type: ADME; conditions: liver microsomes
Sequence of CYP2D6 (P10635 whole entry, canonical isoform): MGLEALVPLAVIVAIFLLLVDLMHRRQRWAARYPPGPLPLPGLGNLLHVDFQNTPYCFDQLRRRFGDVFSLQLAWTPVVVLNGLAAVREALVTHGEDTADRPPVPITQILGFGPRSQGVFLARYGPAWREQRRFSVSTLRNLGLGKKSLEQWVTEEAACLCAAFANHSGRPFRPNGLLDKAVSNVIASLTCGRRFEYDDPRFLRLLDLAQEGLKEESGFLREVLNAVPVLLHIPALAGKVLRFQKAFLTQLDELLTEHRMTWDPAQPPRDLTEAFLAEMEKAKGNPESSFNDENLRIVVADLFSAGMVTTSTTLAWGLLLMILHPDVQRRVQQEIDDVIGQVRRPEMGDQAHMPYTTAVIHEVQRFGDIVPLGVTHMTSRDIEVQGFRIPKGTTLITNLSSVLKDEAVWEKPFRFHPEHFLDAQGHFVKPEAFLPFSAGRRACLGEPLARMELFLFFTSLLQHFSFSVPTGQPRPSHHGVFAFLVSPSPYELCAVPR
Procedure, shortened: (§1)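 Percent inhibition of each CYP isoform by test compound at 10 µM, compared with a no-inhibitor control. Run in triplicate.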

[2] = molecular target: T1, Thromboxane-A synthase (Homo sapiens) (UniProt P24557); assay: Inhibition of TXAS (unknown origin) at 10 uM relative to control
T1 sequence (whole entry): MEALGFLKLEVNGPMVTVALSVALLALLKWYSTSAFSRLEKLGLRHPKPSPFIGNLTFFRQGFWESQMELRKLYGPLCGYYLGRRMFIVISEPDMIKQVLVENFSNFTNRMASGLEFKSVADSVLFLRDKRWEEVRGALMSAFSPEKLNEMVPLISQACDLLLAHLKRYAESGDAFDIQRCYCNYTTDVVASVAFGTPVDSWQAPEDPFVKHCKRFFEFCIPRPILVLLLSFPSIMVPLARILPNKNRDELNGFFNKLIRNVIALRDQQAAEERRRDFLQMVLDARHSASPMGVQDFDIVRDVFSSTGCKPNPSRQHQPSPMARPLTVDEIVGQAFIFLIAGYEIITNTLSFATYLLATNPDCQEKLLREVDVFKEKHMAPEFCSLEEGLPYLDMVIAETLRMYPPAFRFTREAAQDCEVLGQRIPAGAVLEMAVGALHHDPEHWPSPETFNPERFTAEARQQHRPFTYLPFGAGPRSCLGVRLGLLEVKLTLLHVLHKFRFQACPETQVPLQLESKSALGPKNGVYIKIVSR
Procedure, shortened: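 Selectivity panel against other prostanoid-pathway enzymes. % inhibition values are means of at least two experiments, each in duplicate.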

[3] = molecular target: CYP3A4 (Homo sapiens, UniProt P08684); assay: Inhibition of CYP3A4 in human liver microsomes at 10 uM after 20 mins in presence of NADPH by LC-MS/MS analysis; assay type: ADME; procedure, shortened: as §1
Sequence of CYP3A4 (P08684 whole entry): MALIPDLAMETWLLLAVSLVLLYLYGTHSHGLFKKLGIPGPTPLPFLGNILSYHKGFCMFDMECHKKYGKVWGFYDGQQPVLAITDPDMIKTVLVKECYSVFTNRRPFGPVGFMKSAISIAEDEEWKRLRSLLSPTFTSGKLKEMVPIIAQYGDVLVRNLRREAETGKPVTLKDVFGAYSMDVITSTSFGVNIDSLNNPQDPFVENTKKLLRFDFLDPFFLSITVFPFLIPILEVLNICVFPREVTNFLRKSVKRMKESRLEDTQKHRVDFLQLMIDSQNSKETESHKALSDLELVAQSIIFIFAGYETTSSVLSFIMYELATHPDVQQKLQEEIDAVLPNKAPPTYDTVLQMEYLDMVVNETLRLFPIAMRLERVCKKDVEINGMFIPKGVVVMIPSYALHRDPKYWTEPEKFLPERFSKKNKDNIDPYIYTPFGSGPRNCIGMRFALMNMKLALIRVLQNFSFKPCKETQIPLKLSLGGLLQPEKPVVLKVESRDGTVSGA

[4] = molecular target: T2, Prostaglandin E synthase (Mus musculus) (UniProt Q9JM51); assay: Inhibition of mouse mPGES1 expressed in CHO cells assessed as reduction in PGE2 production at 10 uM using PGH2 as substrate incubated for 10 mins followed by substrate addition measured for 1 min relative to control
T2 sequence (whole entry): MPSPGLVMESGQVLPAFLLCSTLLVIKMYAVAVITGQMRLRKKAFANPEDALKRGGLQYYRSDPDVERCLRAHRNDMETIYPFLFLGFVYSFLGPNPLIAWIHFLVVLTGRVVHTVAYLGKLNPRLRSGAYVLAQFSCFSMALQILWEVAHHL
Procedure, shortened: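 Rodent enzyme protocol run as for the human and guinea pig mPGES-1 enzyme assays; single-concentration percent inhibition.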

[5] = molecular target: T3, Prostacyclin synthase (Homo sapiens) (UniProt Q16647); assay: Inhibition of recombinant human PGIS expressed in CHO cells at 10 uM relative to control; assay type: cell-based
T3 sequence (whole entry): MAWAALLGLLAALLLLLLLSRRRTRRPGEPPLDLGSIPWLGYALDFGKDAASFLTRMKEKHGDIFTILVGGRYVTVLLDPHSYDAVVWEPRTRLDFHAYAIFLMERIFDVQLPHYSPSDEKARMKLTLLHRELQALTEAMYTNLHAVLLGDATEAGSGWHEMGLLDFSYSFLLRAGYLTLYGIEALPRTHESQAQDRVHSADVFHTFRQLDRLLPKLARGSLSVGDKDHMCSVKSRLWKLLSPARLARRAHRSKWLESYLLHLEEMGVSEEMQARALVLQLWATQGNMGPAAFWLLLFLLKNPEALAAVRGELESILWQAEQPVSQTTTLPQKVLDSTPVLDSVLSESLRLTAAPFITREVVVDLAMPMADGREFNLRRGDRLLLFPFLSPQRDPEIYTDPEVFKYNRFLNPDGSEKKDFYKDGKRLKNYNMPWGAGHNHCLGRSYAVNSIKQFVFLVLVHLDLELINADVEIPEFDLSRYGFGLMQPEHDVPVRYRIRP

[6] = Metabolic stability in human liver microsomes assessed as parent compound remaining at 1 uM after 60 mins in presence of NADPH by LC-MS/MS analysis; assay type: ADME, microsome; conditions: read-out: Stability
Procedure, shortened: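 Compound incubated 60 min at 37 °C with human, rat or guinea pig liver microsomes; percent parent remaining, triplicates.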

[7] = Protein binding in guinea pig plasma at 10 uM after 5 hrs by equilibrium dialysis based LC-MS/MS analysis; assay type: ADME, cell-free, Cavia porcellus; conditions: read-out: PPB (converted)
Procedure, shortened: (§2)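 Equilibrium dialysis at 10 μM compound; result expressed as percent bound.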

[8] = Protein binding in human plasma at 10 uM after 5 hrs by equilibrium dialysis based LC-MS/MS analysis; assay type: ADME, cell-free; conditions: read-out: PPB (converted); procedure, shortened: as §2
[9] = molecular target: CYP2C19 (Homo sapiens, UniProt P33261); assay: Inhibition of CYP2C19 in human liver microsomes at 10 uM after 40 mins in presence of NADPH by LC-MS/MS analysis; assay type: ADME; procedure, shortened: as §1
Sequence of CYP2C19 (P33261 whole entry): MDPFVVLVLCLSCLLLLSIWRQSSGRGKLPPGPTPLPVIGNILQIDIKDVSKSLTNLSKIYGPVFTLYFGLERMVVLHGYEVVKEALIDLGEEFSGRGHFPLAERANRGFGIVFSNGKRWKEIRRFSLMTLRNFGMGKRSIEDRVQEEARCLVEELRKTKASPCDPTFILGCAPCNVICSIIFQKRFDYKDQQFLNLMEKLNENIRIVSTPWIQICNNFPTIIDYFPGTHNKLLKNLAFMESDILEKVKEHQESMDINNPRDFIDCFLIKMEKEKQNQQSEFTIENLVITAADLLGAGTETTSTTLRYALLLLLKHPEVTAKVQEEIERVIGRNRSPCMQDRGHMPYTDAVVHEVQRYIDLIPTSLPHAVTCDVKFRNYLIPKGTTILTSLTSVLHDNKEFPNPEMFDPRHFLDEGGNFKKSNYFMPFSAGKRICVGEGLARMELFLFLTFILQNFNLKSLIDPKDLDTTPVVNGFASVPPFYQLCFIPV

[10] = molecular target: T4, Prostaglandin E synthase (Homo sapiens, UniProt O14684); assay: Inhibition of mPGES1 in human whole blood assessed as reduction in LPS-induced PGE2 production measured after 20 to 24 hrs
T4 sequence (O14684 whole entry): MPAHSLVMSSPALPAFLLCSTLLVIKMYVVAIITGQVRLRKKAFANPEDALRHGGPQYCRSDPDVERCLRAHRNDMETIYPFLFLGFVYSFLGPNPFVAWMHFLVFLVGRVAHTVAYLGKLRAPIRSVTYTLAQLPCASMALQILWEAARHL

[11] = molecular target: T4, Prostaglandin E synthase; assay: Inhibition of recombinant human mPGES1 expressed in CHO cells assessed as reduction in PGE2 production using PGH2 as substrate incubated for 10 mins followed by substrate addition measured for 1 min; assay type: cell-based
[12] = Inhibition of recombinant human COX2 assessed as decrease in PGE2 production at 10 uM using arachidonic acid as substrate preincubated for 15 mins prior to substrate addition for 5 mins relative to control; conditions: recombinant COX2, probe arachidonic acid
[13] = molecular target: T5, CYP1A2 (Homo sapiens, UniProt P05177); assay: Inhibition of CYP1A2 in human liver microsomes at 10 uM after 20 mins in presence of NADPH by LC-MS/MS analysis; assay type: ADME; procedure, shortened: as §1
T5 sequence (P05177 whole entry): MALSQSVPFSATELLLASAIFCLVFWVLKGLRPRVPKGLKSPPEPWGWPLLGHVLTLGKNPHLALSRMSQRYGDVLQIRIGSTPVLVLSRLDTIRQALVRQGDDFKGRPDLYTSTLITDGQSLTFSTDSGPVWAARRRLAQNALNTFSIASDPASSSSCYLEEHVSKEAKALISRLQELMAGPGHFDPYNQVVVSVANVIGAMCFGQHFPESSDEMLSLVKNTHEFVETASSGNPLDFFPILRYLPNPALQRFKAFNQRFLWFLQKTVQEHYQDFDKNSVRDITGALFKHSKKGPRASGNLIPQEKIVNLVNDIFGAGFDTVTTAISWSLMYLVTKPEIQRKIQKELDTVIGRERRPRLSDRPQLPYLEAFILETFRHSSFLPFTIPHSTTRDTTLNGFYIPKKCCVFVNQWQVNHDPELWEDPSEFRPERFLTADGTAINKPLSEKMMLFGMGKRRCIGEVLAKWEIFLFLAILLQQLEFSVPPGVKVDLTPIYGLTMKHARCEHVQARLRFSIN

SMILES	inhibition at 20 min, 10 µM [1]	inhibition [2]	inhibition at 20 min, 10 µM [3]	inhibition [4]	inhibition [5]	remaining at 1 h, 1 µM [6]	fraction unbound at 5 h, 10 µM [7]	fraction unbound at 5 h, 10 µM [8]	inhibition at 40 min, 10 µM [9]	pIC50 [10]	pIC50 [11]	inhibition at 5 min, 10 µM [12]	inhibition at 20 min, 10 µM [13]
CC1(C)Cc2c(c(C(=O)Nc3ccc(C(F)(F)F)cn3)cc3nc(Nc4c(Cl)cccc4Cl)[nH]c23)O1	9%	1.3%	40%	10.9%	4.3%	91%	0.0016	0.0004	15%	6.58	8.08	35.9%	4%
CC1(C)Cc2c(c(C(=O)Nc3ccc(F)c(C(F)(F)F)c3)cc3nc(Nc4c(F)cccc4Cl)[nH]c23)O1	19%	25.5%	46%	22.1%	2.5%	100%	0.0136	0.0054	55%	6.68	8.30	23.1%	-6%
Cc1cccc(Cl)c1Nc1nc2cc(C(=O)Nc3cc(C(F)F)ccc3F)c3c(c2[nH]1)CC(C)(C)O3	14%	17.2%	16%	2.5%	20.1%	83%	0.0158	0.0008	14%	6.79	8.00	43.2%	28%
CC1(C)Cc2c(c(C(=O)Nc3cc(C(F)(F)F)ccc3F)cc3nc(Nc4c(F)cccc4Cl)[nH]c23)O1	12%	4.6%	2%	14.4%	5.6%	89%	0.0035	0.0004	33%	6.59	8.52	28.7%	22%
Cc1cccc(Cl)c1Nc1nc2cc(C(=O)Nc3cc(C(F)(F)F)ccc3F)c3c(c2[nH]1)CC(C)(C)O3	-2%	0.87%	-4%	8.2%	7.5%	100%	0.0004	0.0003	16%	6.65	8.48	31%	24%
Cn1c(Nc2c(F)cccc2Cl)nc2cc(C(=O)Nc3cccc(C(F)(F)F)c3)c3c(c21)CC(C)(C)O3	29%	22.1%	8%	5.2%	3.9%	98%	0.0028	0.0029	36%	6.39	8.24	6.5%	5%
